Results from ChEMBL document CHEMBL3784946, “Antiviral Merosesquiterpenoids Produced by the Antarctic Fungus Aspergillus ochraceopetaliformis SCSIO 05702” (J Nat Prod, 2016).
Converted amounts (≈) assume the structure as drawn. The source made the active and inactive calls. The calls are words filed in the database; no cut-off is given here.

Legend:
[1] = system: Influenza A virus; test: Antiviral activity against Influenza A virus H1N1 infected in MDCK cells assessed as inhibition of virus-induced cytopathic effect after 48 hrs by crystal violet staining-based microplate reader analysis; assay type: functional, organism-based
Summary of the method: (§1)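 Confluent MDCK monolayers infected with influenza virus for 1 h at 37 °C. Virus was removed, and cells were kept in RPMI 1640 with 4 μg/mL trypsin plus graded compound concentrations for 48 h at 37 °C. Cells were then fixed in 4% formaldehyde and stained with 0.1% crystal violet, with absorbance read at 570 nm. IC50 is the concentration giving 50% […] at 48 h. Values are means of three independent experiments.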

[2] = system: Influenza A virus H3N2; test: Antiviral activity against Influenza A virus H3N2 infected in MDCK cells assessed as inhibition of virus-induced cytopathic effect after 48 hrs by crystal violet staining-based microplate reader analysis; assay type: functional, organism-based; summary of the method: as §1
[3] = system: HL-60; test: Cytotoxicity against human HL60 cells assessed as reduction in cell viability after 72 hrs by CCK8 assay; assay type: functional, cell-based
Summary of the method: (§2)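 Cells grown in RPMI or DMEM with 10% FBS and 1% penicillin/streptomycin at 37 °C under 5% CO2. Seeded at 400–800 cells/well and exposed to graded compound concentrations or solvent control for 72 h. Viability read by CCK-8 absorbance at 450 nm, and IC50 derived from dose–response curves.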

[4] = Selectivity index, ratio of CC50 for MDCK cells to IC50 for Influenza A virus H1N1 infected in MDCK cells; assay type: functional
Summary of the method: (§3)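 SI calculated as CC50 divided by IC50, both from the CPE-inhibition assay on MDCK cells. The underlying values are means of three independent experiments.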

[5] = Cytotoxicity against MDCK cells after 48 hrs by crystal violet staining-based microplate reader analysis; assay type: cell-based, Canis lupus familiaris; conditions: dog
Summary of the method: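 CC50 taken from the CPE-inhibition assay format on MDCK cells, with crystal violet read-out. Values are means ± SD of three independent experiments.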

[6] = system: Mycobacterium tuberculosis; test: Antitubercular activity against Mycobacterium tuberculosis H37Ra assessed as growth inhibition at 100 ug/ml after 7 days by Alamar blue assay; assay type: functional, organism-based
Summary of the method: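 M. tuberculosis H37Ra exposed 7 days to material at 100 μg/mL (from 10 mg/mL DMSO stock; 1% v/v DMSO). Growth measured by Alamar Blue fluorescence, with inhibition expressed relative to bacteria-only controls.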

[7] = system: HT-29; test: Cytotoxicity against human HT-29 cells assessed as reduction in cell viability after 72 hrs by CCK8 assay; assay type: functional, cell-based; summary of the method: as §2
[8] = system: HeLa; test: Cytotoxicity against human HeLa cells assessed as reduction in cell viability after 72 hrs by CCK8 assay; assay type: functional, cell-based; summary of the method: as §2
[9] = system: U-937; test: (§4) Cytotoxicity against human U937 cells assessed as reduction in cell viability after 72 hrs by CCK8 assay; assay type: functional, cell-based; summary of the method: as §2
[10] = system: A549; test: Cytotoxicity against human A549 cells assessed as reduction in cell viability after 72 hrs by CCK8 assay; assay type: functional, cell-based; summary of the method: as §2
[11] = Selectivity index, ratio of CC50 for MDCK cells to IC50 for Influenza A virus H3N2 infected in MDCK cells; assay type: functional; summary of the method: as §3
[12] = system: Staphylococcus aureus; test: Antibacterial activity against Staphylococcus aureus assessed as growth inhibition at 0.01 to 100 ug/ml after 24 hrs by agar dilution method; assay type: functional, organism-based
Summary of the method: (§5)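 Bacteria grown on LB agar plates at 37 °C. Samples were dissolved in DMSO and serially diluted 2-fold from 100 to 0.01 μg/mL. 5 μL of each dilution was loaded onto a 5 mm paper disk placed on the plate. After 24 h, inhibition zone diameters (mm) were recorded. MIC was the lowest concentration with no visible growth. Ciprofloxacin lactate served as positive control.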

[13] = system: Escherichia coli; test: Antibacterial activity against Escherichia coli assessed as growth inhibition at 0.01 to 100 ug/ml after 24 hrs by agar dilution method; assay type: functional, organism-based; summary of the method: as §5
[14] = as §4; assay type: functional, cell-based; conditions: U-937, 72 h; summary of the method: as §2
[15] = system: Staphylococcus aureus; test: Antibacterial activity against Staphylococcus aureus after 24 hrs by agar dilution method; assay type: functional
[16] = system: Mycobacterium tuberculosis; test: Antitubercular activity against Mycobacterium tuberculosis H37Ra after 7 days by Alamar blue assay; assay type: functional; conditions: 168 h
Summary of the method: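 M. tuberculosis H37Ra exposed 7 days to 2-fold dilution series from 100 μg/mL downward (10 mg/mL DMSO stock; 1% v/v DMSO at top). Growth measured by Alamar Blue fluorescence.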

Row | Structure (SMILES) | IC50 [1] [nM] | IC50 [2] [nM] | Activity [3] | Ratio CC50/IC50 [4] | CC50 at 48 h [5] [nM] | growth inhibition (GI) [6] | Activity [7] | Activity [8] | Activity [9] | Activity [10] | Ratio CC50/IC50 [11] | growth inhibition (GI) [12] | growth inhibition (GI) [13] | IC50 ([7]; HT-29, 72 h) [nM] | IC50 [14] [nM] | MIC [15] [µg/mL] | MIC90 [16] [µM]
1 | CCOC(=O)C1=C[C@@H](OC(CC)CC)[C@H](NC(C)=O)[C@@H](N)C1 [OSELTAMIVIR] | 16.9 | 18.5 |  |  |  |  |  |  |  |  |  |  |  |  |  |  | 
2 | CC[C@H]1O[C@@H]2O[C@H](/C=C/C=C\C=C\c3oc(=O)cc(OC)c3C)[C@H](O)[C@]2(C)[C@@]1(C)O | 230 | 660 | inactive | 2.35 | 540 | inactive | inactive | inactive | inactive | inactive | 0.81 | inactive | inactive |  |  |  | 
3 | Cc1oc(=O)c2c(c1C)O[C@@]1(C)[C@@H]([C@@H](C)[C@]3(O)CC(=O)C(C)(C)C(=O)[C@@]3(O)[C@H]1O)[C@H]2O |  |  | inactive |  |  | inactive | inactive | inactive | inactive | inactive |  | inactive | inactive |  |  |  | 
4 | Cc1oc(=O)c2c(c1C)O[C@@]1(C)[C@H](C2)[C@@H](C)[C@]2(O)CC(=O)C(C)(C)C(=O)[C@@]2(O)[C@H]1O |  |  | inactive |  |  | inactive | inactive | inactive | inactive | inactive |  | inactive | inactive |  |  |  | 
5 | Cc1oc(=O)c2c(c1C)O[C@]1(C)[C@H](O)C[C@@]3(O)C(C)(C)C(=O)CC[C@]3(C)[C@H]1C2 |  |  | inactive |  |  | inactive | inactive | inactive | inactive | inactive |  | inactive | inactive |  |  |  | 
6 | CC(=O)O[C@H]1C(=O)[C@@]2(C)[C@H]([C@H](OC(=O)c3ccccc3)[C@]3(O)C[C@H](OC(=O)[C@H](O)[C@@H](NC(=O)c4ccccc4)c4ccccc4)C(C)=C1C3(C)C)[C@]1(OC(C)=O)CO[C@@H]1C[C@@H]2O [PACLITAXEL] |  |  |  |  |  |  |  |  |  |  |  |  |  | 3.04 | 1.66 |  | 
7 | Cc1oc(=O)c2c(c1C)O[C@@]1(C)C(=C2)[C@@H](C)[C@]2(O)CC(=O)C(C)(C)C(=O)[C@@]2(O)[C@H]1O |  |  | inactive |  |  | inactive | inactive | inactive | inactive | inactive |  | inactive | inactive |  |  |  | 
8 | CC(O)C(=O)O.O=C(O)c1cn(C2CC2)c2cc(N3CCNCC3)c(F)cc2c1=O [CIPROFLOXACIN LACTATE] |  |  |  |  |  |  |  |  |  |  |  |  |  |  |  | 1.25 | 
9 | CC[C@H]1O[C@@H]2O[C@@H]3[C@H](O)[C@@H](/C=C/C=C/c4oc(=O)cc(OC)c4C)O[C@@H]3[C@]2(C)[C@@]1(C)O |  |  | inactive |  |  | inactive | inactive | inactive | inactive | inactive |  | inactive | inactive |  |  |  | 
10 | CO[C@H]1c2c(c(C)c(C)oc2=O)O[C@@]2(C)[C@H]1[C@@H](C)[C@]1(O)CC(=O)C(C)(C)C(=O)[C@@]1(O)[C@H]2O | > 20000 | 12200 | inactive |  | 20900 | inactive | inactive | inactive | inactive | inactive | 1.71 | inactive | inactive |  |  |  | 
11 | NNC(=O)c1ccncc1 [ISONIAZID] |  |  |  |  |  |  |  |  |  |  |  |  |  |  |  |  | 2.04 (≈ 0.28 µg/mL)
12 | CC[C@H]1O[C@@H]2O[C@H](/C=C/C=C/C=C/c3oc(=O)cc(OC)c3C)[C@H](O)[C@]2(C)[C@@]1(C)O | 540 | 840 | inactive | 0.44 | 240 | inactive | inactive | inactive | inactive | inactive | 0.29 | inactive | inactive |  |  |  | 
